Screens (PubChem BioAssay)
Hits are enriched below; roughly 1.9% of the tested compounds scored in any of these assays.
Hck Nef HTS = inhibitors of Nef-activated human Hck kinase, primary screen, biochemical, Z-Lyte FRET, 384-well, Hck-YEEI; 220,000 tested, 0.68% active; AID 463187, 2010; Tyrosine-protein kinase HCK (Homo sapiens), P08631; Recombinant Hck-YEEI plus Nef, Z-Lyte FRET kinase assay; inhibition, % at 20 µM;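 active means Hck-Nef kinase inhibition above about 50%, limit read from the data; inactive means inhibition below that limit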
RanGTP-Imp inh = inhibitors of RanGTP-importin-beta interaction, primary screen, biochemical, FRET, CFP-Ran, YFP-importin-beta, homogeneous. inhibition, % (concentration not given with the values). Ran GTPase (GTP-bound) - importin-beta complex. 300,000 tested, 1.1% active. cell-free CFP-Ran/YFP-importin-beta FRET ratio;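 active means more than half of the replicate wells show a fall in the fluorescence ratio signal beyond about 16%, limit read from the data, passing the limit was not always enough; inconclusive means exactly half of the replicate wells pass the set limit; inactive means fewer than half of replicates pass the limit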
Runt-CBFb FRET = inhibitors of RUNX1 Runt–CBFb binding, primary screen, biochemical, FRET, Cerulean-Runt, Venus-CBFb, uHTS; Runt-related transcription factor 1 (Homo sapiens) + Core-binding factor subunit beta …; Cerulean-Runt/Venus-CBFb FRET ratio 530/480, 1 h; inhibition, % at 20 µM; 220,000 tested, 0.46% active;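 active means inhibition over about 50% at 20 µM in the single-dose screen, limit read from the data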
Target sequence (Q01196 whole entry, looked up): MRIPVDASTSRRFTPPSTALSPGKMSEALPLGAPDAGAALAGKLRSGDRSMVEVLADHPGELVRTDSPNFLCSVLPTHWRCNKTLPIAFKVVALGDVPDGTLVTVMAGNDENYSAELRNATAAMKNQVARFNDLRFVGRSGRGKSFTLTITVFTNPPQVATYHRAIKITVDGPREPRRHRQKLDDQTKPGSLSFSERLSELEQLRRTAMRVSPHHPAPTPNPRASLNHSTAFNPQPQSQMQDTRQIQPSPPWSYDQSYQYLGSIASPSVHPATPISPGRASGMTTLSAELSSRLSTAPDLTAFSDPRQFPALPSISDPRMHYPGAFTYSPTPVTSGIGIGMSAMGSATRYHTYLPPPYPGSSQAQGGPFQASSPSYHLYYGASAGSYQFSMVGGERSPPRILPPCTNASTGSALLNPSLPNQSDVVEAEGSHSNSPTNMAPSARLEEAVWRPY
Target sequence (Q13951 whole entry, looked up): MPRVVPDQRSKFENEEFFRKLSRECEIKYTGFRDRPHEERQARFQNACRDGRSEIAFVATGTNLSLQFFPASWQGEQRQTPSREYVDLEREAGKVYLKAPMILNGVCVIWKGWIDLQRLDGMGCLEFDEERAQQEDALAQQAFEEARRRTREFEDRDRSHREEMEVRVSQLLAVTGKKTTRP
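Reagent – Venus-CBFb binding partner, 100 nM · Assay system – Cerulean-tagged RUNX1 Runt domain (FRET donor) fusion protein · Input – 100 nM per protein · Incubation – two 1 h room-temperature incubations shielded from light · Measured by – FRET fluorescence · Medium – Tris buffer pH 7.5 with salts and BSA · Benchmarks – unlabeled CBFb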
Runt-SMMHC FRET = inhibitors of RUNX1 Runt–CBFb-SMMHC binding, primary screen, biochemical, FRET, Cerulean-Runt, Venus-CBFb-SMMHC, uHTS | Runt-related transcription factor 1 (Homo sapiens) + Core-binding factor subunit beta … | Cerulean-Runt/Venus-CBFb-SMMHC FRET ratio 530/480, 1 h | inhibition, % at 20 µM | 220,000 tested, 0.74% active | AID 1434, 2008;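 active means mean inhibition across duplicate retests at 20 µM reaching about 50%, limit read from the data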;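 further: inhibitors lower the FRET ratio by blocking Runt binding to CBFb-SMMHC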
Hits are given with their value; n = inactive; u = inconclusive; x = not tested or not shown.

SMILES | Hck Nef HTS | RanGTP-Imp inh | Runt-CBFb FRET | Runt-SMMHC FRET
O=c1[nH]c(CSc2nc(-c3ccccc3)cs2)nc2ccccc12 | n | n | n | n
CC(C)c1cc(NCCCN2CCOCC2)n2c(nc3ccccc32)c1C#N | 53.8 | u | n | n
COc1ccc(CCn2c(=N)c(C(=O)NCC3CCCO3)cc3c(=O)n4ccccc4nc32)cc1OC (stereo unspecified) | x | n | x | x
CC(C)c1ccc(-c2nc(N3CCCC3)nc3n[nH]c(N)c23)cc1 | n | n | n | n
CC1C(=O)N2CCCc3cc(NC(=O)c4ccccc4Br)cc1c32 (stereo unspecified) | x | n | x | x
Cn1cccc1/C=C1\Cc2ccccc2C1=O | n | 75.5 | n | n
O=S(=O)(c1ccc(Cl)nc1)N1CCN(c2ncccn2)CC1 | n | n | n | n
O=C(O)c1cc(-c2ccc(Br)s2)nc2ccccc12 | x | 18.4 | x | x
CCOC(=O)C1CCN(c2c(NCCC(C)C)c(=O)c2=O)CC1 | n | n | n | n
COc1cccc(OC)c1OCCCN1CCC(Cc2ccccc2)CC1 | x | n | x | x
O=C(CN(Cc1ccccc1Cl)S(=O)(=O)c1ccc(Cl)cc1)N/N=C/c1ccc(C(=O)O)cc1 | x | n | x | x
C=CCn1c(O)c(N=NC(=S)Nc2ccccc2F)c2ccccc21 | n | n | n | n
Cc1ccc(/C=C\c2nccc3c2[nH]c2ccccc23)cc1 | 59 | n | n | n
OC(CN1CCCCC1)Cn1c2ccccc2c2ccccc21 (stereo unspecified) | x | n | x | x
O=C(NCc1cc([N+](=O)[O-])ccc1O)c1cccc(NS(=O)(=O)c2ccccc2)c1 | x | n | x | x
CCCCCn1c(=N)c(S(=O)(=O)c2ccc(Cl)cc2)cc2c(=O)n3cccc(C)c3nc21 | x | 67 | x | x
Cn1c(CNC(=O)c2ccco2)nnc1SCC(=O)Nc1ccccc1Cl | x | n | x | x
Cc1ccc(Oc2nc3c(C)cccn3c(=O)c2/C=C(\C#N)C(N)=O)cc1 | n | n | n | 63.6
Fc1ccc(CSc2nc3ncccc3[nH]2)cc1 | n | u | 102.4 | n
CSCC(C)N1CCC(Oc2cccc(C(=O)NCc3ccccn3)c2)CC1 (stereo unspecified) | x | 30.0 | x | x
CCn1c(C)c(C(C)=O)c(N2CCN(c3ccc(OC)cc3)CC2)nc1=S | n | 83.8 | n | n
Nc1c(S(=O)(=O)c2ccccc2)c2nc3ccccc3nc2n1CCN1CCOCC1 | n | n | n | n
N#CC(C#N)=C1C=CC=CN1/C(=C\c1ccccc1)C(=O)c1cccs1 | n | 28 | n | n
Cc1cc(=O)oc2cc(NC(=O)C(C)Oc3cccc(Cl)c3)ccc12 (stereo unspecified) | x | n | x | x
Clc1ccc2c(NCc3cccs3)ncnc2c1 | x | n | x | x
SMILES | Hck Nef HTS | RanGTP-Imp inh | Runt-CBFb FRET | Runt-SMMHC FRET
O=C(COc1ccccc1Cl)Nc1ccc(S(=O)(=O)Nc2ccccn2)cc1 | x | n | x | x
COC(=O)C1=CN(Cc2cccs2)C=C(C(=O)OC)C1c1cccc(Cl)c1 | 59.4 | n | n | 85.0
O=C(O)CCC(=O)Nc1ccc(Br)c(Cl)c1 | n | n | 99.5 | n
CCN(CC(=O)Nc1c(F)cccc1F)C(=O)c1ccc(S(=O)(=O)NCc2ccco2)cc1 | x | n | x | x
Cc1ccc(S(=O)(=O)N[C@H](C(=O)Oc2ccc3c(C(F)(F)F)cc(=O)oc3c2)c2ccccc2)cc1 | n | 32.7 | n | 77.9
Cc1ccc(C)c(NC(=O)CN(C)C(=O)c2ccc3[nH]c4c(c3c2)CC(C)CC4)c1 (stereo unspecified) | x | 25.8 | x | x
N=c1c(C(=O)NC2CCCCC2)cc2c(=O)n3ccccc3nc2n1Cc1ccc(F)cc1 | x | 159 | x | x
COc1ccc(NC2=C(C(C)=O)C(c3ccc(OC)c(OC)c3)C(C(C)=O)C(C)(O)C2)cc1 (stereo unspecified) | n | 164 | n | n
O=C(COC(=O)c1ccccc1SCC(=O)NC1CCS(=O)(=O)C1)NC1CCS(=O)(=O)C1 (stereo unspecified) | n | n | n | n
Cc1oc(C)c2c(=O)ccc3c(c12)OC(N)=C(C#N)C3c1ccccc1 (stereo unspecified) | n | n | n | n
Cc1ccc2nc3c(cc(C(=O)NCCc4ccccc4)c(=N)n3CCCN3CCOCC3)c(=O)n2c1 | x | 168 | x | x
CCc1ccc(Nc2nc(N)nc(CSc3nc4ccccc4s3)n2)cc1 | n | n | n | n
N#CC1=C(N)C(C#N)(C#N)[C@H](c2ccoc2)[C@H]2CN(Cc3ccccc3)CC=C12 | n | 107.3 | n | 57.4
Nc1nc(-c2cc(O)ccc2[N+](=O)[O-])cc(-c2ccccc2)c1[N+](=O)[O-] | x | 34.0 | x | x
CN1C(N)=NC(=O)/C1=C/c1ccccc1F | n | 31 | n | n
CCN(CC)S(=O)(=O)c1ccc(C(=O)OC2CCCCC2CN(C)C)cc1 (stereo unspecified) | n | 25.9 | n | n
Cc1cccn2c(=O)c3cc(C(=O)NC4CCCCCC4)sc3nc12 | x | 18.6 | x | x
Nc1nonc1C(=O)N/N=C/c1ccc(-c2ccc(Cl)c(C(=O)O)c2)o1 | n | n | n | n
Cc1cc(/C=C2/SC(=O)NC2=O)c(C)n1-c1ccc(N2CCOCC2)cc1 | n | n | n | n
Cc1ccc(C(=O)N[C@H](C(=O)N2CCN(c3ccccc3F)CC2)C(C)C)cc1 | x | n | x | x
COc1ccc(Nc2nc(=O)c3cc([N+](=O)[O-])ccc3s2)cc1 | n | n | n | n
COc1ccc(CCNC(=O)c2c(C)nc3ccccn23)cc1OC | n | n | n | n
O=C(O)c1ccc(N/N=C/c2ccc(-c3ccc(Br)cc3)o2)cc1 | x | 70.1 | x | x
CC(=O)Oc1ccc(C(=O)NCc2ccc3c(c2)OCO3)cc1 | x | n | x | x
CCN1C(=O)/C(=C2/Sc3ccccc3N2CC)S/C1=N\c1ncn[nH]1 | 52.5 | n | x | x
SMILES | Hck Nef HTS | RanGTP-Imp inh | Runt-CBFb FRET | Runt-SMMHC FRET
CCCCN(C)C1=CC2=CC(=C(C#N)C#N)CCC2CC1 (stereo unspecified) | n | 92 | n | 58
CN(C)C(=O)C(OC(=O)c1ccc2ccccc2n1)c1ccccc1 (stereo unspecified) | x | n | x | x
Cc1ccccc1NC(=O)OCc1ccccc1 | x | n | x | x
OCC(Cc1ccccc1)Nc1c2ccccc2nc2ccccc12 (stereo unspecified) | n | 117.6 | 60.6 | 59.3
Cc1cccn2c(=O)c3cc(C(=O)NC4CCCC4)c(=N)n(C4CCCCC4)c3nc12 | x | 174.9 | x | x
CCOc1ccccc1CNCc1ccc(F)cc1 | n | n | n | n
CNc1cc(C)c(C#N)c2nc3ccccc3n12 | x | n | x | x
CCCCOc1ccc(C(=O)NCC(=O)N2CCN(C(=O)c3ccco3)CC2)cc1 | x | n | x | x
COc1ccc(NC(=O)NNc2cc(N3CCOCC3)nc(N3CCOCC3)n2)cc1 | n | 66 | n | n
